For 15 molecules, IC50 and Ki results are on record in ChEMBL document CHEMBL1130826, “Novel constrained CCK-B dipeptoid antagonists derived from pipecolic acid” (Bioorg Med Chem Lett, 1998).

Assay [1] addresses T1, Gastrin/cholecystokinin type B receptor (Rattus norvegicus, UniProt P30553).
T1 sequence (P30553 whole entry): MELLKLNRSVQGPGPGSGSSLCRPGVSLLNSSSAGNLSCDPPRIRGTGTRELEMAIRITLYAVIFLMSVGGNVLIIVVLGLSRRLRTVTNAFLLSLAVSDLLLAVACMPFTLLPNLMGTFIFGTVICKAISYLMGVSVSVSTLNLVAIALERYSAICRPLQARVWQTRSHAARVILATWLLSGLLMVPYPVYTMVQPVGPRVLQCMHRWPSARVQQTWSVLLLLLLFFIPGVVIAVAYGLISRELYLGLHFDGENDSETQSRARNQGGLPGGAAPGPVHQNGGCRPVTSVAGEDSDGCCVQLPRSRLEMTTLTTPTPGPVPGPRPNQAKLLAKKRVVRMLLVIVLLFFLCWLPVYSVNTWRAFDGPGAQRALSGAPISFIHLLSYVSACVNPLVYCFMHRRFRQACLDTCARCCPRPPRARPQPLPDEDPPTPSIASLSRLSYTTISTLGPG
Put plainly: Inhibitory activity against CCK-B receptor.

The target of assay [2] is T1, Gastrin/cholecystokinin type B receptor. The assay is described as follows: Capacity to inhibit [3H]-p CCK 8 binding to membrane preparations of CHO cells transfected with the rat CCK-B receptor. The assay is classed as cell membranes. In short, it runs like this: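 Ki from displacement of [3H]pCCK8 bound to membranes of CHO cells stably transfected with the rat CCK-B receptor.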

For assay [3], the target named is T2, Cholecystokinin receptor type A (Cavia porcellus, UniProt Q63931).
T2 sequence (Q63931 whole entry): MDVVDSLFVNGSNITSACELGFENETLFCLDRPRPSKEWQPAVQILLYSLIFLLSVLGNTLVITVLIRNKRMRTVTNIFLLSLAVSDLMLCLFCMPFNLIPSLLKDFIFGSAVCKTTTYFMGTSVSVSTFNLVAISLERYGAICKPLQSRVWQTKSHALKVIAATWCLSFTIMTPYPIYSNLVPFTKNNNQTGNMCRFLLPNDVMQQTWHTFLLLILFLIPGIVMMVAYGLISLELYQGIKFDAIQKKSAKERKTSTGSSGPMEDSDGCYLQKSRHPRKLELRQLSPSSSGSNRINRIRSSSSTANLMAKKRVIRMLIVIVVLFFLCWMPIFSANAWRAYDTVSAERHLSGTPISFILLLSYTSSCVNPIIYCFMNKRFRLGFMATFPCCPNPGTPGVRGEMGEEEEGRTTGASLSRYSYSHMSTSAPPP
The assay is described as follows: Binding affinity against CCK-A receptor in guinea pig pancreatic membranes. The class given is cell membranes. Summed up:
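Ki from displacement of [3H]pCCK8 bound to guinea-pig pancreatic membranes (CCK-A receptor).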

The structures appear in SMILES notation.

By IC50 is commonly meant the midpoint of a concentration-inhibition curve. In general, Ki refers to the dissociation constant of the complex between target and ligand, obtained from inhibition or displacement. Read a low Ki as tighter binding.

In turn, `C[C@](Cc1c[nH]c2ccccc12)(NC(=O)OC1C2CC3CC(C2)CC1C3)C(=O)N1C[C@H](Oc2ccc([N+](=O)[O-])cc2)C[C@@H]1C(=O)O` (stereo partly drawn) yielded an IC50 in assay [1] of 507 nM. The molecule further yielded an inhibition constant Ki in assay [2] of 32.7 nM.

The molecule `C[C@](Cc1c[nH]c2ccccc12)(NC(=O)OC1C2CC3CC(C2)CC1C3)C(=O)N1C[C@H](OCc2ccccc2)C[C@@H]1C(=O)O` (stereo partly drawn) showed a Ki in assay [2] of 24 nM.

Consider `C[C@](Cc1c[nH]c2ccccc12)(NC(=O)OC1C2CC3CC(C2)CC1C3)C(=O)N1CC[C@@H](Oc2ccc(Cl)cc2Cl)C[C@@H]1C(=O)O` (stereo partly drawn), for which the Ki in assay [2] worked out at 789 nM.

For `C[C@](Cc1c[nH]c2ccccc12)(NC(=O)OC1C2CC3CC(C2)CC1C3)C(=O)N1CC[C@H](Oc2ccc(Cl)cc2Cl)C[C@H]1C(=O)O` (stereo partly drawn), the affinity in assay [2] corresponds to a Ki of 791 nM.

With `CC(Cc1c[nH]c2ccccc12)(NC(=O)OC1C2CC3CC(C2)CC1C3)C(=O)N1CC[C@@H](Oc2ccc(Cl)cc2Cl)C[C@@H]1C(=O)O` (single isomer, unassigned), affinity in assay [2] was put at a Ki of 1040 nM.

As for `C[C@](Cc1c[nH]c2ccccc12)(NC(=O)OC1C2CC3CC(C2)CC1C3)C(=O)N1C[C@H](Oc2ccc(F)cc2F)C[C@@H]1C(=O)O` (stereo partly drawn), half-maximal inhibition in assay [1] (IC50) was put at 389 nM. Further, the affinity in assay [2] corresponds to a Ki of 18.6 nM.

In assay [2], `COC(=O)[C@H]1C[C@@H](Oc2ccc(Cl)cc2Cl)CCN1C(=O)[C@@](C)(Cc1c[nH]c2ccccc12)NC(=O)OC1C2CC3CC(C2)CC1C3` (stereo partly drawn) showed a Ki of 1540 nM.

In assay [3], `C[C@](Cc1c[nH]c2ccccc12)(NC(=O)OC1C2CC3CC(C2)CC1C3)C(=O)N(CCc1ccc(Cl)cc1)CC(=O)O` (stereo partly drawn) displayed a Ki of 1060 nM.

`C[C@](Cc1c[nH]c2ccccc12)(NC(=O)OC1C2CC3CC(C2)CC1C3)C(=O)N1CC[C@@H](Oc2ccc(Cl)cc2Cl)C[C@H]1C(=O)O` (stereo partly drawn): the Ki in assay [2] was found to be 543 nM.

As to `CC(Cc1c[nH]c2ccccc12)(NC(=O)OC1[C@H]2C[C@@H]3C[C@@H](C[C@H]1C3)C2)C(=O)N1CCC(C(=O)c2ccccc2)CC1` (stereo partly drawn), the Ki in assay [2] came out at 3400 nM; in assay [3], 1700 nM.

The molecule `C[C@@](Cc1c[nH]c2ccccc12)(NC(=O)OC1C2CC3CC(C2)CC1C3)C(=O)N1CC[C@H](Oc2ccc(Cl)cc2Cl)C[C@@H]1C(=O)O` (stereo partly drawn) returned a Ki in assay [2] of 812 nM.

Consider `C[C@](Cc1c[nH]c2ccccc12)(NC(=O)OC1C2CC3CC(C2)CC1C3)C(=O)N1CC[C@H](Oc2ccc(Cl)cc2Cl)C[C@@H]1C(=O)O` (stereo partly drawn), for which the Ki amounted to 175 nM in assay [2] and 3720 nM in assay [3].

As for `C[C@@](Cc1c[nH]c2ccccc12)(NC(=O)OC1C2CC3CC(C2)CC1C3)C(=O)N1CC[C@H](Oc2ccc(Cl)cc2Cl)C[C@H]1C(=O)O` (stereo partly drawn), half-maximal inhibition in assay [1] (IC50) required 217 nM. Besides, the Ki came to 1680 nM in assay [2] and 1060 nM in assay [3].

In the case of `C[C@](Cc1c[nH]c2ccccc12)(NC(=O)OC1C2CC3CC(C2)CC1C3)C(=O)N1C[C@H](Oc2ccc(Cl)cc2Cl)C[C@@H]1C(=O)O` (stereo partly drawn), in assay [1], it took 37.4 nM to reach half-maximal inhibition (IC50). Also, the Ki is 15.3 nM in assay [2] and 751 nM in assay [3].

On to `C[C@@](Cc1c[nH]c2ccccc12)(NC(=O)OC1C2CC3CC(C2)CC1C3)C(=O)N1CC[C@@H](Oc2ccc(Cl)cc2Cl)C[C@H]1C(=O)O` (stereo partly drawn), for which the affinity in assay [2], expressed as Ki, was 896 nM.
